Bioassay records from PubChem.
Hits are enriched below; roughly 5.7% of the tested compounds scored in any of these assays.
T cruzi repl: blocks replication of Trypanosoma cruzi; 1.4% of 300,000 active; T. cruzi beta-gal in NIH3T3, luminescence, 90 h; inhibition, % (concentration not given with the values);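 active = mean inhibition across valid replicates above about 55%, limit read from the data; inconclusive = mean below that limit but half or more replicates reach it; inactive = mean below it, under half of replicates reach it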;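 note: signal also drops with host cell toxicity which is not excluded here; 0% = plate median of DMSO wells and 100% = zero luminescence signal; higher percent means less beta-gal luminescence so fewer parasites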
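compound dosing = single 50 nL compound addition per well in DMSO | material = NIH/3T3 host cells with β-galactosidase reporter T. cruzi | input = 5,000 host fibroblasts per well | timing = ≥90 h infection period, 3 h prior cell attachment | read-out basis = percent inhibition of parasite-derived β-gal signal | detection = GalScreen β-gal luminescence, detergent lysis, 60 min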
Mdm2-MdmX inh: inhibitors of human Mdm2/MdmX interaction | O15151+Q00987 | SaOS-2 split-luciferase Mdm2/MdmX complementation, luminescence | inhibition, % at 8 µM | 3% of 330,000 active | AID 485346;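 active = inhibition of at least 50% at 8 µM in the primary screen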
Target sequence (O15151 whole entry, looked up): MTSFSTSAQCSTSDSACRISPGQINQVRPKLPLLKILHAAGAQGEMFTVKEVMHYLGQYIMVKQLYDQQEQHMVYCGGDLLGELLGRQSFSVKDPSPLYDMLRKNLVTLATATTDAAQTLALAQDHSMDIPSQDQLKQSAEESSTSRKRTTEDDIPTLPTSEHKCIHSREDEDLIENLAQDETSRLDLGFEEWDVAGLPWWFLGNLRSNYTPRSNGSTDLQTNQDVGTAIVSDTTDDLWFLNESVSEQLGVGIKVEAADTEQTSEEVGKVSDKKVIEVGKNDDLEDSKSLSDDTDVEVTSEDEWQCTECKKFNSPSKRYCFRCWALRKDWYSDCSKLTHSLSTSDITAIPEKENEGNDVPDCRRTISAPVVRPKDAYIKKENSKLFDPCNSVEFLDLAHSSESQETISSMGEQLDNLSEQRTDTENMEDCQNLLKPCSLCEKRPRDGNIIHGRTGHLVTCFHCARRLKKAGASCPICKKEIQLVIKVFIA
Target sequence (Q00987 whole entry, looked up): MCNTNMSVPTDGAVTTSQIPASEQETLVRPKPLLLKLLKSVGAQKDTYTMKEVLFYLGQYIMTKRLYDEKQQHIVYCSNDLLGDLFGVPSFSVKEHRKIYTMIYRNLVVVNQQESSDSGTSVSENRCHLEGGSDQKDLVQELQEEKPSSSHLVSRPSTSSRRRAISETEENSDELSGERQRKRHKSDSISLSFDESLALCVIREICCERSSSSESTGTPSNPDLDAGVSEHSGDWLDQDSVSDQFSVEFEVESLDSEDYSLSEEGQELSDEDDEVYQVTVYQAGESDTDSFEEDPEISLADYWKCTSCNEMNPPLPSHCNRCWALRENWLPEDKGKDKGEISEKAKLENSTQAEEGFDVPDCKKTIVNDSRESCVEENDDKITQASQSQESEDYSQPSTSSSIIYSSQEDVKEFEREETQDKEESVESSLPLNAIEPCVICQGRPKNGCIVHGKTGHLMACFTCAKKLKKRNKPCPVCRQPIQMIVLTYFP
SKKanGAS inh: inhibitors of SKKanGAS S. pyogenes growth in kanamycin (SK-promoter or general growth effect); BacTiter-Glo, 6 h; inhibition, % at 7.5 µM; 1.3% of 300,000 active;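 active = mean replicate score, as percent of positive control median, at least 50; inconclusive = mean below 50 but one replicate at or above 50; inactive = mean and every replicate below 50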;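 note: strain carries kanamycin resistance gene driven by streptokinase promoter and grows in 40 µg/ml kanamycin; loss of luminescence reflects streptokinase promoter inhibition or plain growth inhibition; 0% = median of DMSO wells and 100% = positive control at its reference dose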
CSC inhib: blocks cancer stem cells | cancer stem cell-like cells viability, luminescence | inhibition, % at 7.5 µM | 1.1% of 300,000 active | AID 2717; in the data active = inhibition above about 75%; inconclusive = no clear call, values can overlap the other calls; tested in HMLE shEcad cells
Calb FLC: affects C. albicans growth with fluconazole; C. albicans CaCi-2 + fluconazole, Alamar Blue growth, 48 h; growth inhibition, % (test concentration not listed); 0.57% of 300,000 active;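 active = growth inhibition above about 58% in most replicates, limit read from the data, passing the limit was not always enough; inconclusive = exactly half the replicates above a set limit; inactive = most replicates below a set limit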;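 note: all wells also contain fluconazole at 8 µg/ml as a sub-toxic cotreatment; 0% = median of DMSO wells and 100% = median of geldanamycin control wells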
Beta cell apopt: beta cell apoptosis inhibition | INS-1E cytokine-induced death, ATP luminescence, 48 h; percent of positive-control rescue, neutral wells zero | 0.8% of 300,000 active | protection from apoptosis, % (test concentration not listed);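 active = Every replicate reaches about 75%, or at least half do and their mean reaches it too, limit read from the data; inconclusive = At least half of replicates reach the limit but their mean does not; inactive = Under half of replicates reach the limit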;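 note: 0% = cytokine-treated negative control wells and 100% = positive control rescue; higher means more ATP so stronger rescue from cytokine killing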
Mdm2 MdmX conf: human Mdm2/MdmX binding inhibition, confirmed. shares compounds with Mdm2-MdmX inh. luminescent assay. inhibition, % at 8 µM. 55% of 10,000 active. AID 489028; in the data active = inhibition above about 40%
FLuc counter: inhibits full-length luciferase, flagging false Mdm2/MdmX hits; shares compounds with Mdm2-MdmX inh; SaOS-2 full-length luciferase counterscreen, luminescence; inhibition, % at 8 µM; 77% of 6,200 active;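 active = mean inhibition at 8 µM reaching about 37%, which flags the compound as non-specific, limit read from the data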;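 note: p53-null SaOS-2 cells with luciferase driven by a doxycycline-inducible promoter; compound on cells about two nights before reading with doxycycline added after day one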
* = called active by the depositor; u = inconclusive; x = not tested or not shown.

SMILES | T cruzi repl | Mdm2-MdmX inh | SKKanGAS inh | CSC inhib | Calb FLC | Beta cell apopt | Mdm2 MdmX conf | others
O=C(CNC(=O)c1cccnc1)N=Nc1c(O)[nH]c2c(Br)cc(Br)cc12 | 11 | -7 | 14 | 6 | x | -1 | x
C#CCn1c(=NC(=O)c2cccs2)sc2cccc(OCC)c21 | 44 | 64* | -2 | -14 | -3 | 4 | -4
CCOC(=O)[C@H]1[C@H]2COc3ccc(C)cc3[C@@H]2N2C(=O)c3ccc(Cl)cc3NC(=O)[C@@]12C | x | 25 | x | 15 | x | -1 | x
CCCCCn1c(SCCc2ccccc2)nc2c1c(=O)[nH]c(=O)n2C | 22 | 9 | 5 | -7 | 18 | x | x
CC(NC(=O)CSc1ncccn1)c1ccc(Cl)cc1Cl (stereo not drawn) | -2 | -10 | 2 | 11 | -24 | -4 | x
COc1ccccc1-n1cnc2c(c1=O)c1nc3ccccc3nc1n2-c1ccc(C)cc1 | 8 | 55* | 7 | -2 | -20 | 1 | 73* | FLuc counter=65*
COc1ccc(CN(C)C(=O)c2cc(-c3ccccc3)nc3ccc(C)cc23)c(OC)c1OC | 25 | 65* | 5 | 38 | -5 | 5 | 31
O=C(COc1ccc(Cl)cc1)Nc1ccccc1C(=O)NCc1ccco1 | 19 | 73* | -8 | 23 | 10 | -2 | -19
CC(C)Cn1c(SC(C)C(=O)NCC2CCCO2)nc2ccc(Cl)cc2c1=O (stereo not drawn) | x | -7 | x | -7 | x | -1 | x
c1ccc(OCC2CCNCC2)nc1 | 1 | -1 | -1 | -2 | -7 | x | x
Cc1cccc(NC(c2ccc(C)s2)c2ccc3ccc(C)nc3c2O)n1 (stereo not drawn) | u | 98* | 77* | x | 11 | x | 61* | FLuc counter=24
COc1ccc(OC)c(-c2nnc3n2N=C(c2ccc(OC)c(OCC4CC4)c2)CS3)c1 | x | 80* | x | x | x | 35 | 68* | FLuc counter=68*
Cc1cc(OC(F)F)ccc1NC(=O)Nc1ccc([N+](=O)[O-])cc1 | 15 | 96* | 13 | -28 | -11 | 64 | 86* | FLuc counter=47*
COc1cccc(C(=O)NC(=S)N2c3ccccc3CC2C)c1OC (stereo not drawn) | -6 | -3 | -3 | -8 | -2 | x | x
Cc1cc(=O)n2nc(N3CCCC3C(=O)Nc3ccc(C(C)C)cc3)sc2n1 (stereo not drawn) | 11 | 12 | -2 | -10 | 0 | 0 | x
CC(=O)N(/N=C1\Sc2ccccc2C1=O)c1ccc(C)cc1C | -16 | 65* | -1 | -2 | -4 | -2 | 76* | FLuc counter=107*
COc1ccc2nc(C)cc(N/N=C/c3ccccc3)c2c1 | x | 100* | x | 97* | x | 96* | 26
Cc1cc(C)cc(NC(=O)C(c2ccccc2)N2CCN(CC(=O)NC3CC3)CC2)c1 (stereo not drawn) | x | 3 | x | x | x | -2 | x
Cc1ccc(CN=C(N)Nc2nc(C)cc(C)n2)cc1 | 19 | 68* | 1 | 56 | 11 | 9 | 59* | FLuc counter=63*
COc1ccc(C(CCN(Cc2ccc(OC)c(OC)c2)C(C)=O)c2ccccc2)cc1 (stereo not drawn) | 21 | 18 | 3 | x | u | 3 | x
O=C(/C=C/c1cccc(F)c1)NCCCn1ccnc1 | 11 | 15 | 5 | 2 | 0 | 6 | x
CSc1ccc(/C=C/C(=O)N2CCN(c3ccccn3)CC2)cc1 | -15 | 13 | 0 | -5 | 4 | 6 | x
O=C(NNC1=C(C(=O)C(F)(F)F)CCC1)c1cccc(Cl)c1 | 6 | 61* | 96* | 113* | 101* | 18 | 36 | FLuc counter=65*
COCCn1cnc2c1c(=O)[nH]c(=O)n2Cc1ccccc1 | -28 | -11 | 3 | x | 5 | x | x
COc1cccc(NC(=O)CSc2nc3c(sc4ccccc43)c(=O)n2CCCN2CCCC2)c1 | -3 | 89* | 9 | 7 | 0 | -4 | 26
SMILES | T cruzi repl | Mdm2-MdmX inh | SKKanGAS inh | CSC inhib | Calb FLC | Beta cell apopt | Mdm2 MdmX conf | others
CCOC(=O)C1CCN(C(=O)c2ccc(OCC(=O)Nc3cccc(C(F)(F)F)c3)c(OC)c2)CC1 | 6 | 46 | 5 | x | -3 | -11 | x
CN1CCN(C(=O)CCCN2C(=O)/C(=C/c3cccc(Br)c3)SC2=S)CC1 | 66* | 63* | 19 | x | -1 | x | 31 | FLuc counter=29
C=CCC[C@H](Cc1ccc(F)cc1)C(=O)OC[C@H](Cc1c[nH]c2ccccc12)NC(=O)[C@@H](CC=C)CC(=O)N[C@H](CO)Cc1ccccc1 | x | 85* | x | 64 | x | 6 | 29
COc1cc(-c2nnc(NC(=O)CCS(=O)(=O)c3ccc(F)cc3)o2)cc(OC)c1OC | -5 | 72* | 16 | 7 | 20 | x | 69* | FLuc counter=48*
CCOc1ccc(NC(=O)CNC(=O)c2nn(-c3ccc(OC)c(OC)c3)c(=O)c3ccccc23)cc1 | -20 | 0 | -5 | 0 | 7 | 0 | x
CCCCn1c(N)c(N(CC(C)C)C(=O)C2CCN(S(=O)(=O)c3ccc(Cl)cc3)CC2)c(=O)[nH]c1=O | 7 | 6 | 0 | 0 | 7 | 0 | x
O=C(O)CCn1c(-c2ccccn2)nc2ccccc21 | -5 | -13 | 0 | -13 | -8 | x | x
CC(C)c1nnc(NC(=O)c2nc(S(=O)(=O)Cc3ccccc3)ncc2Cl)s1 | -22 | 97* | 3 | x | -2 | x | 76* | FLuc counter=50*
Cc1ccc(N2CC(C(=O)N(C)CC(=O)Nc3ccc(Cl)c(C(F)(F)F)c3)CC2=O)cc1 (stereo not drawn) | -16 | 59* | -1 | 16 | x | -4 | 44* | FLuc counter=66*
C=CCS/C(N)=N\N=C\c1c(O)ccc2ccccc12 | -9 | -169 | 28 | 2 | 11 | 35 | x
COc1ccccc1NS(=O)(=O)c1cccc(N=C2N=C(N)c3ccccc32)c1 | -7 | 51* | 2 | 4 | 3 | -8 | 24
Cc1ccc(NC(=O)CCCN2C(=O)NC(C)(C)C2=O)cc1 | x | -20 | x | x | x | -5 | x
CCCCCCCCCCCCCCCC[n+]1ccc(C(N)=O)cc1 | x | 78* | x | x | x | 8 | 77* | FLuc counter=57*
N#C/C(=C\c1cccc2ccccc12)c1nn(-c2ccccc2)c(N)c1C#N | 39 | 33 | 18 | 30 | 2 | 36 | x
COc1ccc(-c2cc3c(=O)n(CC(=O)NCCCN4CCC(Cc5ccccc5)CC4)ncn3n2)cc1 | 24 | 87* | 2 | 51 | 0 | 43 | 37 | FLuc counter=68*
C=CCOc1ccc(/C=C/C(=O)Nc2ccc(C(=O)NC)cc2)cc1 | -4 | 75* | 1 | 7 | 29 | -5 | 5
NC1=NC(=Nc2cccc(Cl)c2)c2ccccc21 | -9 | 51* | -12 | 20 | 0 | -6 | 16
